Experimental data from different studies.
Target: Calcium/calmodulin-dependent protein kinase kinase 2 (CAMKK2, Homo sapiens, UniProt Q96RR4)

FC(F)c1nc2ccccc2n1-c1nc(N2CCOCC2)nc(N2CCOCC2)n1  remaining activity (enzyme activity, inhibitor; 10 µM): 87%
COc1cc(Nc2cnc(C#N)c(O[C@H](C)CN(C)C)n2)ncc1-c1cnn(C)c1  remaining activity (enzyme activity, inhibitor, radiometric; 10 µM): 71%
O=C(NCc1ncc(C(F)(F)F)cc1Cl)c1ccc2c(c1)C1(CCS(=O)(=O)CC1)[C@H](C1CC1)N2S(=O)(=O)c1ccc(F)cc1  remaining binding (cell-free assay, competition with immobilised ligand; 1 µM): 100%
CCN1CCC2(CC1)NC(=O)c1c(c3ccc(Cl)c(Cl)c3n1C)C2C#N (racemic)  ΔTm (thermal stability, DSF; 10 µM): 0.5 °C
CC(C)(C)C(=O)c1sc(NC2CCCCC2)nc1N  remaining activity (enzyme activity, inhibitor; 10 µM): 83%
Cc1c[nH]c2nccc(Oc3c(F)cc(Nc4cc(Cl)nc(N)n4)cc3F)c12  remaining binding (cell-free assay, competition with immobilised ligand; 0.1 µM): 98%
Cc1cc(NC(=O)c2cccc3cc(-c4cccc5[nH]nc(N)c45)ccc23)ccc1F  activity vs control (enzyme activity, inhibitor; 0.1 µM): 90%
Cc1ccc(C(=O)NCc2ccsc2)cc1C#Cc1cn(C(C)C)c2ncnc(N)c12  activity vs control (enzyme activity, inhibitor; 1 µM): 110%
CC(=O)Nc1c(C(C)=O)c(=O)n(C)c2nc(-c3ccc(Cl)cc3Cl)c(-c3ccc(Cl)cc3)cc12  remaining binding (cell-free assay, competition with immobilised ligand; 1 µM): 100%
COc1cccc2c(NCc3ccccc3)nc(-n3c(N)nc4ccccc43)nc12  inhibition (target engagement in cells, inhibitor, chemoproteomics; 20 mM): -5.8%
CS(=O)(=O)Nc1cccc(-c2csc(NC(=O)CSc3nc4nccnc4c(=O)n3CCc3ccccc3)n2)c1  inhibition (enzyme activity, inhibitor; 10 µM): 4%
Nc1ncnc2occ(-c3ccc(NC(=O)Nc4cc(C(F)(F)F)ccc4F)cc3)c12  remaining signal (cell-free assay, inhibitor; 20 µM): 24%
O=C(O)[C@H]1[C@H](Cn2nnc3ccccc3c2=O)CC[C@@H]1C(=O)c1ccc(OCCC2CCOCC2)cc1  remaining binding (cell-free assay, competition with immobilised ligand; 1 µM): 90%
CN(C)c1nccc(-c2cnc3ncccn23)n1  remaining binding (binding; 1 µM): 100%
CC(C)(C)c1nc2c(s1)c1nc(N)ncc1c1ccc(NS(=O)(=O)c3c(F)cccc3F)c(F)c12  remaining activity (enzyme activity, inhibitor, radiometric; 1 µM): 107%
Cn1c(=O)n(-c2ccc(C(C)(C)C#N)cc2)c2c3cc(-c4cnc5ccccc5c4)ccc3ncc21  remaining activity (enzyme activity, inhibitor; 10 µM): 61%
CCS(=O)(=O)c1cc2cc(C[C@@](O)(CC(C)(C)c3ccc(F)cc3C(N)=O)C(F)(F)F)[nH]c2cn1  remaining binding (cell-free assay, competition with immobilised ligand; 1 µM): 56%
O=C(Nc1cnn(-c2csc(C(=O)NC3COC3)c2)c1)Nc1ccccc1Cl  remaining activity (enzyme activity, inhibitor; 5 µM): 91.1%
Cn1c2c(Cl)c(Cl)ccc2c2cc[nH]c(=O)c21  ΔTm (thermal stability, DSF; 10 µM): 0.6 °C
O=C(Nc1ccc(Oc2ccc(F)cc2)cc1)N1CCc2ncccc2[C@H]1c1ccc(F)cc1  remaining binding (cell-free assay, competition with immobilised ligand; 1 µM): 100%
O=C1Nc2ccc(Cl)cc2C1=Cc1cc(Cl)c(O)c(Cl)c1  remaining signal (cell-free assay; 0.5 µM): 51.5%
Nc1nc(Nc2ccccc2)sc1C(=O)c1c(F)cccc1F  remaining activity (enzyme activity, inhibitor; 10 µM): 12%
CS(=O)(=O)c1cc(C2(NC(=O)c3cncc4c3cnn4-c3ccc(F)cc3)CC2)ccn1  remaining binding (cell-free assay, competition with immobilised ligand; 1 µM): 75%
Cn1c2c(c3ccc(Cl)c(Cl)c31)C(C#N)C1(CCCC1)NC2=O (centres unmarked)  ΔTm (thermal stability, DSF; 10 µM): 0.3 °C
FC(F)(F)Oc1cccc(-c2cnc3ccc(-c4ccncc4)nn23)c1  activity vs control (enzyme activity, inhibitor, radiometric; 1 µM): 59%
O=C(O)c1ccc2c3c1cccc3c(=O)n1c3ccccc3nc21  remaining signal (cell-free assay; 0.5 µM): 7.88%
c1ccc(CNc2nc(N3CCOc4ccccc43)nc3c2CCCC3)cc1  inhibition (target engagement in cells, inhibitor, chemoproteomics; 20 mM): 0.1%
CCOCCn1cc(C(=O)Nc2ccc(-n3nc(-c4cccnc4)cc3C(F)(F)F)cn2)ccc1=O  remaining binding (cell-free assay, competition with immobilised ligand; 1 µM): 100%
O=C1NC(=O)c2cc(Nc3ccc(F)cc3)c(Nc3ccc(F)cc3)cc21  remaining signal (cell-free assay; 0.5 µM): 88.3%
